ChEMBL document CHEMBL1125474, “Comparative molecular field analysis of anticoccidial triazines” (J Med Chem, 1992)

Test system: Eimeria tenella
Assay: Minimum effective concentration for anti-coccidial activity against […] coccidian parasite Eimeria tenella in chicks expressed as mmol/kg of feed
Format: functional
Summary of the method: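 Chicks kept on feed containing test drug, then challenged with *Eimeria tenella* oocysts. Activity is scored as the degree of lesion control in the ceca of treated, challenged birds. The lowest feed concentration that controls lesions is taken as the MEC. Values are usually reproducible within one 2-fold dilution (±0.3 in log(1/MEC)).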

SMILES	Log 1/MEC
O=C1c2ccccc2CSc2cc(-n3ncc(=O)[nH]c3=O)ccc21	1.04
O=c1cnn(-c2ccc(Oc3ccccc3)cc2)c(=O)[nH]1	-0.25
O=c1cnn(-c2ccc(S(=O)(=O)c3ccc(Cl)cc3)c(Cl)c2)c(=O)[nH]1	2.3
O=c1cnn(-c2ccc(S(=O)(=O)c3ccc(Br)cc3)cc2)c(=O)[nH]1	1.71
CSc1ccc(Oc2ccc(-n3ncc(=O)[nH]c3=O)cc2Cl)cc1	1.98
N#C[C@H](c1ccc(Cl)cc1)c1c(Cl)cc(-n2ncc(=O)[nH]c2=O)cc1Cl	3.61
O=c1cnn(-c2ccc([N+](=O)[O-])cc2)c(=O)[nH]1	-0.03
Cc1cc(-n2ncc(=O)[nH]c2=O)ccc1Oc1ccc(S(C)(=O)=O)cc1	1.97
CC(=O)c1ccc(Sc2c(C)cc(-n3ncc(=O)[nH]c3=O)cc2Cl)cc1	3.19
Cc1cc(-n2ncc(=O)[nH]c2=O)cc(Cl)c1S(=O)(=O)N1CCSCC1	0.53
O=c1cnn(-c2ccc(Sc3ccc4ccccc4c3)c(Cl)c2)c(=O)[nH]1	0.48
N#CC(c1ccc(Cl)cc1)c1c(Cl)cc(-n2ncc(=O)[nH]c2=O)cc1Cl (stereo not drawn) [DICLAZURIL]	3.61
Cc1cc(-n2ncc(=O)[nH]c2=O)ccc1Oc1ccc(Br)cc1	1.7
Cc1cc(-n2ncc(=O)[nH]c2=O)cc(C)c1S(=O)(=O)c1ccc(Cl)cc1	2.59
CCc1cc(-n2ncc(=O)[nH]c2=O)cc(C)c1Sc1ccc(Cl)cc1	0.79
Cc1cc(-n2ncc(=O)[nH]c2=O)cc(C)c1[S+]([O-])c1ccc(Cl)cc1 (stereo not drawn)	2.58
COc1c(Cl)cc(-n2ncc(=O)[nH]c2=O)cc1Cl	0.06
O=c1cnn(-c2ccc(Cl)c(Cl)c2)c(=O)[nH]1	0.63
CS(=O)(=O)c1c(Cl)cc(-n2ncc(=O)[nH]c2=O)cc1Cl	0.13
CCN(C)S(=O)(=O)c1ccc(Oc2c(C)cc(-n3ncc(=O)[nH]c3=O)cc2Cl)c(Cl)c1	2.11
O=c1cnn(-c2ccc(S(=O)(=O)c3ccc(Cl)cc3)cc2)c(=O)[nH]1	1.96
CC(=O)c1ccc(Oc2c(C)cc(-n3ncc(=O)[nH]c3=O)cc2Cl)cc1	2.27
O=C(c1ccc(Cl)cc1)c1c(Cl)cc(-n2ncc(=O)[nH]c2=O)cc1Cl	2.9

SMILES	Log 1/MEC
O=c1cnn(-c2ccc(C(O)c3ccc(Cl)cc3)c(Cl)c2)c(=O)[nH]1 (stereo not drawn)	2.26
Cc1cc(-n2ncc(=O)[nH]c2=O)cc(Cl)c1S(=O)(=O)N(C)C	0.76
Cc1cc(-n2ncc(=O)[nH]c2=O)cc(C)c1Sc1ccc(Cl)cc1 [TIAZURIL]	2.86
O=c1cnn(-c2ccc(Oc3ccc4cc(Br)ccc4c3)c(Cl)c2)c(=O)[nH]1	1.77
Cc1cc(-n2ncc(=O)[nH]c2=O)ccc1Oc1ccc(Cl)cc1	0.74
O=c1cnn(-c2ccc(Sc3ccc(Cl)cc3)c(Cl)c2)c(=O)[nH]1	2.26
O=c1cnn(-c2cc(Cl)c(S(=O)(=O)N3CCOCC3)c(Cl)c2)c(=O)[nH]1	1.13
O=c1cnn(-c2cc(Cl)cc(Cl)c2)c(=O)[nH]1	1.81
CC(C)(C)c1ccc(Sc2ccc(-n3ncc(=O)[nH]c3=O)cc2Cl)cc1	0.51
CSc1ccc(Oc2c(C)cc(-n3ncc(=O)[nH]c3=O)cc2C)cc1	2.25
O=c1cnn(-c2cccc(Cl)c2)c(=O)[nH]1	0.25
O=c1cnn(-c2ccc(Oc3ccc(I)cc3)c(Cl)c2)c(=O)[nH]1	1.77
O=c1cnn(-c2cc(Cl)c(Cc3ccc(Cl)cc3)c(Cl)c2)c(=O)[nH]1	3.18
O=c1cnn(-c2ccc(Br)c(C(F)(F)F)c2)c(=O)[nH]1	1.35
O=c1cnn(-c2ccccc2)c(=O)[nH]1	-0.42
CS(=O)(=O)c1ccc(-n2ncc(=O)[nH]c2=O)cc1	-0.27
O=c1cnn(-c2ccc(S(=O)(=O)N3CCCCC3)c(Cl)c2)c(=O)[nH]1	0.17
O=c1cnn(-c2ccc(Cl)c(C(F)(F)F)c2)c(=O)[nH]1	1.56
Cc1cc(-n2ncc(=O)[nH]c2=O)cc(Cl)c1S(=O)(=O)c1ccc(Cl)cc1	1.71
O=c1cnn(-c2cc(Cl)c(S(=O)(=O)c3ccc(Cl)cc3)c(Cl)c2)c(=O)[nH]1	2.94
Cc1cc(-n2ncc(=O)[nH]c2=O)cc(Cl)c1Oc1ccc(C(C)O)cc1 (stereo not drawn)	2.27
Cc1cc(-n2ncc(=O)[nH]c2=O)cc(Cl)c1Oc1ccc(S(=O)(=O)NC2CC2)cc1Cl	1.51
O=c1cnn(-c2ccc(S(=O)(=O)N3CCOCC3)c(Cl)c2)c(=O)[nH]1	1.09

SMILES	Log 1/MEC
Cc1cc(-n2ncc(=O)[nH]c2=O)ccc1Oc1ccc(Cl)cc1Cl	1.69
CSc1ccc(Oc2c(C)cc(-n3ncc(=O)[nH]c3=O)cc2C)cc1C	2.27
Cc1cc(Cl)cc(-n2ncc(=O)[nH]c2=O)c1	1.2
N#Cc1cccc(-n2ncc(=O)[nH]c2=O)c1	0.85
O=c1cnn(-c2cccc(C(F)(F)F)c2)c(=O)[nH]1	0.93
O=c1cnn(-c2ccc(Oc3ccc(Cl)cc3Cl)c(Cl)c2)c(=O)[nH]1	1.71
Cc1cc(C)cc(-n2ncc(=O)[nH]c2=O)c1	0.86
Cc1cc(-n2ncc(=O)[nH]c2=O)cc(C)c1S(=O)(=O)N1CCOCC1	1.39
Cc1cc(-n2ncc(=O)[nH]c2=O)cc(Cl)c1Oc1ccc(Cl)cc1	1.98
O=c1cnn(-c2ccc(Cc3ccc(Cl)cc3)c(Cl)c2)c(=O)[nH]1	1.64
C[C@@](C#N)(c1ccc(Cl)cc1)c1c(Cl)cc(-n2ncc(=O)[nH]c2=O)cc1Cl	2.62
CSc1ccc(Oc2ccc(-n3ncc(=O)[nH]c3=O)cc2C)cc1	2.23
O=c1cnn(-c2ccc(F)c(C(F)(F)F)c2)c(=O)[nH]1	1.26
Cc1cc(-n2ncc(=O)[nH]c2=O)cc(C)c1C(=O)c1ccc(Cl)cc1	1.38
Cc1cc(-n2ncc(=O)[nH]c2=O)cc(Cl)c1Sc1ccc(Cl)cc1	3.28
O=c1cnn(-c2ccc(S(=O)(=O)c3ccccc3)cc2)c(=O)[nH]1	1.04
O=c1cnn(-c2ccc(S(=O)(=O)N3CCC(O)CC3)c(Cl)c2)c(=O)[nH]1	-0.11
O=c1cnn(-c2cc(I)cc(I)c2)c(=O)[nH]1	1.17
COc1cc(-n2ncc(=O)[nH]c2=O)cc(OC)c1OC	-0.55
Cc1cc(-n2ncc(=O)[nH]c2=O)ccc1C(O)c1ccccc1 (stereo not drawn)	1.01
COc1cc(OC)cc(-n2ncc(=O)[nH]c2=O)c1	-0.3
O=c1cnn(-c2cc(Cl)c(Sc3ccc(Cl)cc3)c(Cl)c2)c(=O)[nH]1	3.3
